Bioassay records (PubChem)
Only some compounds are listed: those with a hit (about 2.5% of all), similar ones and a draw of the others.
S100A4 inh HTS: S100A4-myosin IIA interaction inhibition; inhibition, % at 10.7 µM; 360,000 tested, 0.14% active; S100A4/TAMRA-MyoIIA peptide fluorescence polarization; AID 652163; P26447;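 active means mean inhibition of at least 70% across replicates, with every replicate also reaching that level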
Target sequence (P26447 whole entry, looked up): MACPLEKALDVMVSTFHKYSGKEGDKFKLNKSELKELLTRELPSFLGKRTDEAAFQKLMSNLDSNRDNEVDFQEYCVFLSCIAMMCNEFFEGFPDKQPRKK
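Material: S100A4 monomer protein | Medium: HEPES pH 7.2 with CaCl2, KCl, NaCl, DTT, Triton | Reagent: Labelled myosin peptide probe, 5 nM | Doses: One dose per compound | Times: 5 min incubation before reading | Benchmarks: Neutral control DMSO, positive control TFP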
FGF22 binding-1: FGF22 (human) thermal shift binding | Q9HCT0 | recombinant FGF22 thermal shift, SYPRO orange fluorescence; percent of sucrose octasulfate shift, DMSO zero | activity (Tm shift, normalised), % at 9.99 µM | 340,000 tested, 1.5% active | AID 651658;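 active means mean Tm shift, scaled 0 neutral to 100 positive control, at about 1.3% or above, every replicate too, limit read from the data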
SIRT5 inh: inhibitors of human sirtuin-5 desuccinylase; Q9NXA8; Purified SirT5, succinyl-peptide AMC, trypsin-coupled fluorescence; inhibition, % at 15 µM; 330,000 tested, 1.1% active; AID 652115; in the data active means inhibition above about 15%
E-selectin induc: E-selectin induction on HUVECs; 260,000 tested, 0.37% active; P16581; activation, % at 7.58 µM; HUVEC E-selectin immunofluorescence imaging; normalized: neutral wells 0, TNF-alpha wells 100;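 active means mean E-selectin-positive cell signal at least 10% of the positive control, reached in at least 60% of replicates, without over 20% cell loss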
Target sequence (P16581 whole entry, looked up): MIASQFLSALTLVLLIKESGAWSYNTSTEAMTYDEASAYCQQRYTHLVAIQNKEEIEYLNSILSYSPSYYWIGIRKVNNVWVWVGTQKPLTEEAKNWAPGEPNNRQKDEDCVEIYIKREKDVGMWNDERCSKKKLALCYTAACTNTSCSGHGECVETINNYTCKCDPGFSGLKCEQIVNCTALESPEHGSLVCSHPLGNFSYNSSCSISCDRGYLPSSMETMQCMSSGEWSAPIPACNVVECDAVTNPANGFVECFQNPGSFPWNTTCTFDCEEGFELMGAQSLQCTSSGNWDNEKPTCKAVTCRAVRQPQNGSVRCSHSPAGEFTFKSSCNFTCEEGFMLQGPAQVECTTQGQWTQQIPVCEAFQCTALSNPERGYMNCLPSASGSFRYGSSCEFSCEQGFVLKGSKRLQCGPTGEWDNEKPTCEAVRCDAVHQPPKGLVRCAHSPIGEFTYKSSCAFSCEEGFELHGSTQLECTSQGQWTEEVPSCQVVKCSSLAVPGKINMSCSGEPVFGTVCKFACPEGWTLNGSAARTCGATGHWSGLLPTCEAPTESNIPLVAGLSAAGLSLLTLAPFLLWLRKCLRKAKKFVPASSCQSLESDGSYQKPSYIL
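material = human umbilical vein endothelial cells (HUVEC), E-selectin induction | quantity = 3,000 cells/well | medium = EGM-2 growth medium on 0.1% gelatin-coated wells | technique = immunofluorescence imaging | read-out basis = % PE-positive cells | control set = TNF-alpha positive control, DMSO neutral control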
miR-122 sensor: miR-122 inhibition in Huh7 cells; Huh7 miR-122 Renilla luciferase sensor, 48 h; neutral wells = 0, positive control = 100; activation (reporter increase), % at 12.5 µM; 340,000 tested, 0.3% active;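 active means mean replicate activation score at least 90 and every replicate individually at or above 90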;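 further: higher luciferase means less miR-122 activity so hits act as miR-122 inhibitors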
FGF22 binding-2: binds human FGF22 shifting its melting temperature; shares compounds with FGF22 binding-1; recombinant FGF22 thermal shift, SYPRO orange fluorescence; thermal shift activity, °C (ΔTm) at 38 µM; 1,000 tested, 2% active; AID 720646;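 active means fitted rise in melting shift crosses a set limit at or below the top valid dose tested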
FGF22 TSA: FGF22 (human) binding by thermal shift | shares compounds with FGF22 binding-1 | Thermal shift assay, SYPRO orange, melting temperature shift | Tm shift (activity), % at 38 µM | 50 tested, under 10 active | AID 743017;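 active means compounds whose fitted dose curve of melting temperature shift rises past a set threshold within the tested doses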
TSA no protein: compound-only SYPRO artifact for FGF22 binders | AC50, µM (top dose mostly 38 µM) | 1,000 tested, 2% active | compound-only SYPRO orange thermal shift counter-screen, no protein | shares compounds with FGF22 binding-1 | AID 743019;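 active means rising signal whose fitted curve reaches the 0.54 level within the top valid dose, showing a melting point, actives reach about 13 µM in these data; inactive means the rest, including activity in the opposite direction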; further: value is where the raw curve crosses a fixed level and not half-maximal
Numbers stand for hits; – = inactive; ? = inconclusive; · = no result shown.

SMILES	S100A4 inh HTS	FGF22 binding-1	SIRT5 inh	E-selectin induc	miR-122 sensor	FGF22 binding-2	TSA no protein	others
O=C(CC1CC1)N1CC(=O)N2[C@@H](CO)[C@@H](c3ccc(-c4ccccc4)cc3)[C@@H]2C1	–	·	–	–	·	·	·
C[C@H]1CN([C@@H](C)CO)C(=O)Cc2cc(NS(=O)(=O)c3cn(C)cn3)ccc2O[C@H]1CN(C)Cc1ccc(-c2ccccc2)cc1	–	–	–	–	–	·	·
O=C(c1ccccc1F)N1C[C@@H]2[C@H](c3ccccc31)[C@H](CO)N2C(=O)c1cccnc1	–	–	–	–	–	·	·
CC(=O)Nc1cccc(NC(=O)c2ccc3[nH]c(C)c(C)c3c2)c1	–	1.9	–	–	–	–	–	FGF22 TSA=–
O=C(NCC1CCCCC1)c1cccnc1Cl	–	1.5	–	·	–	–	–
C[C@@H]1CN([C@@H](C)CO)S(=O)(=O)c2ccc(C3=CCCC3)cc2O[C@H]1CN(C)Cc1ccccc1F	–	–	–	–	–	·	·
C[C@H](CO)N1C[C@H](C)[C@@H](CN(C)S(=O)(=O)c2ccc(F)cc2)Oc2ccc(NC(=O)CCCCCC(=O)Nc3ccccc3N)cc2C1=O	–	–	·	–	·	·	·
CCOC(=O)Nc1cccnc1Sc1ccc(Cl)cc1	–	–	–	·	–	·	·
Cc1cc(NC(=O)Nc2ccc3c(ccn3C)c2)sn1	–	2.8	–	?	–	–	–	FGF22 TSA=–
Cc1ccc(-c2ccc3c(c2)O[C@@H](CN(C)Cc2ccncc2)[C@H](C)CN([C@H](C)CO)S3(=O)=O)cc1	–	–	–	–	–	·	·
COCC(=O)N1CC2(C1)[C@H](c1ccc(-c3cccc(C)c3)cc1)[C@H](CO)N2C(=O)C1CC1	–	1.5	–	–	·	–	–
CSc1ccc(/C=N/NC(=O)c2ccc3nc[nH]c3c2)cc1	–	2.2	·	40	–	·	–	FGF22 TSA=–
Cc1ccc2c(c1)c(CC(=O)Nc1ccc(C)c(F)c1)c(C(=O)O)n2C	–	1.6	–	·	–	–	–
O=C(C[C@H]1CC[C@H]2[C@@H](COC[C@@H](O)CN2C(=O)c2ccccc2F)O1)NCc1ccc(Cl)c(Cl)c1	·	–	·	–	–	·	·
COc1ccc(CN2CCN(C(=O)c3ccc(S(=O)(=O)NCc4ccco4)cc3)CC2)cc1	–	·	–	–	–	·	·
CCC(C)[C@H](NC(=O)N1CCn2c1nc1ccccc12)C(=O)NCCc1ccccc1 (some centres undefined)	–	14.2	–	·	–	–	–
Fc1cccc(-c2ccc(C3[C@H]4CNC[C@@H]3N4Cc3ccccc3F)cc2)c1 (some centres undefined)	–	·	–	–	·	·	·
Cc1ccccc1C(=O)Nc1nnc(S(=O)(=O)N2CCCCC2)s1	–	17	–	·	·	–	–
Cc1nn(CCOc2ccccc2Cl)c(C)c1[N+](=O)[O-]	–	1.7	–	–	·	–	–
O=C(NCC[C@H]1CC[C@H](NC(=O)C2CCOCC2)[C@@H](CO)O1)Nc1ccc(Cl)cc1	–	1.5	–	–	·	–	–
CC(C)CC(=O)Nc1ccc(C(=O)CN2C(=O)NC3(CCOc4ccccc43)C2=O)cc1 (centres undefined)	–	1.9	–	·	·	–	–
CO[C@H]1CN(C)C(=O)c2cc(NC(=O)c3ccccc3)ccc2OC[C@H](C)N(CC2CC2)C[C@H]1C	·	·	·	–	–	·	·
C[C@@H]1CCCCO[C@H](CN(C)CC2CC2)[C@H](C)CN([C@H](C)CO)C(=O)c2cc(NS(=O)(=O)c3ccccc3)ccc2O1	–	–	·	–	·	·	·
CC=Cc1ccc2n(c1=O)C[C@H]1[C@H](CO)[C@@H](C(=O)N3CCCCC3)[C@@H]2N1Cc1ccccn1 (mixture of isomers)	·	–	–	–	·	·	·
COCC(=O)N1[C@H](CO)[C@H](c2ccccc2)C12CN(C(=O)c1ccccc1)C2	–	1.3	–	–	·	–	–
SMILES	S100A4 inh HTS	FGF22 binding-1	SIRT5 inh	E-selectin induc	miR-122 sensor	FGF22 binding-2	TSA no protein	others
CCc1ccc(C(=O)NCc2cnn(C)c2)s1	–	3.2	–	–	–	–	–
COCC(=O)N1[C@H](C#N)[C@@H](c2ccccc2-c2cccc(OC)c2)[C@@H]1CO	–	–	·	–	·	·	·
CCS(=O)(=O)N[C@@H]1C=C[C@H](CC(=O)NCc2ccccn2)O[C@@H]1CO	–	·	–	–	·	·	·
OC[C@@H]1[C@H](c2ccc(-c3cccnc3)cc2)[C@@H]2CN(Cc3ccccn3)CCCCN12	–	1.4	–	–	–	–	–
O=C(C[C@H]1CC[C@H]2[C@@H](COC[C@H](O)CN2Cc2nccs2)O1)NCc1ccccc1F	–	1.6	–	–	–	–	–
CO[C@@H]1CN(C)C(=O)c2cc(NC(=O)CC(F)(F)F)ccc2OC[C@@H](C)N(C(C)=O)C[C@@H]1C	–	–	–	–	·	·	·
C[C@@H]1CN([C@H](C)CO)C(=O)c2cc(NS(=O)(=O)c3ccc(Cl)cc3)ccc2O[C@@H]1CN(C)Cc1ccc(C(=O)O)cc1	–	–	–	–	–	·	·
COc1ccc2c3c([nH]c2c1)[C@@H](CO)N(C(=O)CN(C)C)CC31CN(CC2CCOCC2)C1	·	–	·	–	·	·	·
CCOc1ccc(N(CC(=O)NCCSc2ccccn2)S(=O)(=O)c2ccc(Cl)cc2)cc1	–	29	–	–	·	–	–
C[C@H](CO)N1C[C@H](C)[C@H](CN(C)Cc2ccc(Cl)c(Cl)c2)Oc2c(NC(=O)C3CCOCC3)cccc2C1=O	–	–	–	–	–	·	·
O=C(NN1C(=O)CSC1=S)C(=O)NN1C(=O)CSC1=S	–	2.4	50	–	–	–	–
COc1ccc(NC(=O)Nc2ccc3c(c2)C(=O)N([C@@H](C)CO)C[C@H](C)[C@@H](CN(C)C(=O)Nc2ccc(C(F)(F)F)cc2)O3)cc1	–	–	–	–	–	·	·
O=C(Nc1nc(=O)n(C(=O)C2CC2)s1)c1ccccc1	–	2.2	–	·	–	–	–
CCOC(=O)C1(Cc2cccc(OC)c2)CCN(Cc2cccnc2)CC1	–	–	–	–	–	·	·
CC(=O)N1CCCCN2[C@@H](CO)[C@H](c3ccc(-c4cccc(C)c4)cc3)[C@@H]2C1	–	–	–	–	–	·	·
O=C(CC1CC1)N1CC2(C1)[C@@H](c1ccccc1)[C@@H](CO)N2S(=O)(=O)Cc1ccccc1	–	1.3	–	–	·	–	–
C[C@@H]1CCCCO[C@@H](CN(C)CC2CC2)[C@H](C)CN([C@@H](C)CO)C(=O)c2cc(NC(=O)CCC(F)(F)F)ccc2O1	–	–	–	–	–	·	·
C[C@H](O)C#Cc1ccc2c(c1)O[C@@H](CN(C)C(=O)CN(C)C)[C@@H](C)CN([C@@H](C)CO)S2(=O)=O	–	–	–	–	–	·	·
